# Reference: ChEMBL document CHEMBL5344428, “Discovery, Crystallographic Studies, and Mechanistic Investigations of Novel Phenylalanine Derivatives Bearing a Quinazolin-4-one Scaffold as Potent HIV Capsid Modulators” (J Med Chem, 2023)
# Legend:
# [1] = Selectivity ratio of EC50 for antiviral activity against HIV1 IIIB infected in human MT4 cells to EC50 for antiviral activity against HIV2 ROD infected in human MT4 cells; type: toxicity, cell-based
# Method in brief: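 Ratio is EC50 against HIV-1 IIIB divided by EC50 against HIV-2 ROD. Both EC50 values come from MTT-read protection of infected MT-4 cells.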
# [2] = Selectivity index, ratio of CC50 for cytotoxicity against human MT4 cells to EC50 for antiviral activity against HIV2 ROD infected in human MT4 cells; type: toxicity, cell-based; conditions: read-out: Ratio CC50/EC50
# Method in brief: (§1)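 SI is CC50 divided by EC50. CC50 comes from MTT viability of uninfected MT-4 cells. EC50 comes from MTT-read protection of MT-4 cells infected with HIV-1 IIIB or HIV-2 ROD. Each value was run in at least triplicate.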
# [3] = Selectivity index, ratio of CC50 for cytotoxicity against human MT4 cells to EC50 for antiviral activity against HIV1 IIIB infected in human MT4 cells; type: toxicity, cell-based; conditions: read-out: Ratio CC50/EC50; method in brief: as §1
# [4] = Cytotoxicity against human MT4 cells assessed as reduction in cell viability incubated for 5 days by MTT assay; type: toxicity, cell-based; conditions: MT4 cells, time 5 day
# Method in brief: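 Uninfected MT-4 cells were exposed to compound, and viability was read by the MTT method. […] Each value was run in at least triplicate and averaged from at least three independent experiments.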
# [5] = tested on: Human immunodeficiency virus 1; assay: Antiviral activity against HIV1 IIIB infected in human MT4 cells assessed as reduction in virus induced cytopathic effect measured after 5 days by MTT assay; type: functional, organism-based; conditions: Human immunodeficiency virus 1, IIIB, MT4, 120 h
# Method in brief: (§2)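 MT-4 cells were infected with HIV-1 IIIB or HIV-2 ROD, and cell viability was read by MTT. […] Each value was run in at least triplicate and averaged from at least three independent experiments.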
# [6] = tested on: Human immunodeficiency virus 2; assay: Antiviral activity against HIV2 ROD infected in human MT4 cells assessed as reduction in virus induced cytopathic effect measured after 5 days by MTT assay; type: functional, organism-based; conditions: Human immunodeficiency virus 2, ROD, MT4, 120 h; method in brief: as §2
structure (smiles),measurement,setting,value
COc1ccc(-n2c([C@H](Cc3cc(F)cc(F)c3)NC(=O)CN3CCN(S(=O)(=O)c4ccc([N+](=O)[O-])cc4)CC3)nc3cc(F)ccc3c2=O)cc1,Ratio EC50,[1],1.4
same,selectivity ratio,[2],> 481
same,selectivity ratio,[3],> 338
same,CC50 at 120 h,[4],> 167 µM
same,EC50,[5],0.49 µM
same,EC50,[6],0.35 µM
COc1ccc(N(C)C(=O)[C@H](Cc2ccccc2)NC(=O)Cn2ccc(NC(=O)c3ccc(C)cc3)cc2=O)cc1,Ratio EC50,[1],1.25
same,selectivity ratio,[2],2.85
same,selectivity ratio,[3],2.28
same,CC50 at 120 h,[4],58.3 µM
same,EC50,[5],25.6 µM
same,EC50,[6],20.5 µM
COc1ccc(-n2c(SCc3ccc(S(C)(=O)=O)cc3)nnc2[C@H](Cc2ccccc2)NC(=O)Cc2c(C)[nH]c3ccccc23)cc1,Ratio EC50,[1],0.31
same,selectivity ratio,[2],22
same,selectivity ratio,[3],71
same,CC50 at 120 h,[4],172 µM
same,EC50,[5],2.43 µM
same,EC50,[6],7.89 µM
COc1ccc(N(C)C(=O)[C@H](Cc2cc(F)cc(F)c2)NC(=O)CN(Cc2ccc(C#N)cc2)C(=O)Cc2cccc3ccccc23)cc1,Ratio EC50,[1],82.32
same,selectivity ratio,[2],> 82
same,CC50 at 120 h,[4],> 189 µM
same,EC50,[5],> 189 µM
same,EC50,[6],2.3 µM
COc1ccc(N(C)C(=O)[C@H](Cc2cc(F)cc(F)c2)NC(=O)CN2CCN(C(=O)Cc3c[nH]c4ccc(Br)cc34)CC2=O)cc1,selectivity ratio,[2],< 1
same,selectivity ratio,[3],< 1
same,CC50 at 120 h,[4],3.15 µM
same,EC50,[5],> 3.15 µM
same,EC50,[6],> 3.15 µM
COc1ccc(N(C)C(=O)[C@H](Cc2cc(F)cc(F)c2)NC(=O)CN(Cc2ccc(F)cc2)C(=O)Cc2c(C)[nH]c3ccccc23)cc1,Ratio EC50,[1],< 0.12
same,selectivity ratio,[3],8
same,CC50 at 120 h,[4],22.6 µM
same,EC50,[5],2.79 µM
same,EC50,[6],> 22.6 µM
COc1ccc(-n2c(SCCN3CCOCC3)nnc2[C@H](Cc2ccccc2)NC(=O)Cc2c(C)[nH]c3ccccc23)cc1,Ratio EC50,[1],0.16
same,selectivity ratio,[2],16
same,selectivity ratio,[3],103
same,EC50,[5],0.79 µM
same,EC50,[6],4.98 µM
COc1ccc(N(C)C(=O)[C@H](Cc2ccccc2)NC(=O)Cn2ccc(NC(=O)c3ccc(F)cc3)cc2=O)cc1,Ratio EC50,[1],> 2.15
same,selectivity ratio,[2],2.15
same,CC50 at 120 h,[4],34.8 µM
same,EC50,[5],> 34.8 µM
same,EC50,[6],16.2 µM
COc1ccc(N(C)C(=O)[C@H](Cc2ccccc2)NC(=O)Cn2ccc(NC(=O)c3ccc4ccccc4c3)cc2=O)cc1,CC50 at 120 h,[4],27.6 µM
same,EC50,[5],> 27.6 µM
same,EC50,[6],> 27.6 µM
COc1ccc(-n2c(SCc3ccc(B(O)O)cc3)nnc2[C@H](Cc2ccccc2)NC(=O)Cc2c(C)[nH]c3ccccc23)cc1,Ratio EC50,[1],< 0.13
same,selectivity ratio,[3],8
same,CC50 at 120 h,[4],20.8 µM
same,EC50,[5],2.71 µM
same,EC50,[6],> 20.8 µM
COc1ccc(-n2c(SCC#N)nnc2[C@H](Cc2ccccc2)NC(=O)Cc2c(C)[nH]c3ccccc23)cc1,Ratio EC50,[1],0.22
same,selectivity ratio,[2],36
same,selectivity ratio,[3],163
same,EC50,[5],0.59 µM
same,EC50,[6],2.69 µM
COc1ccc(N(C)C(=O)[C@H](Cc2ccccc2)NC(=O)Cn2ccc(NC(=O)c3ccc(Br)cc3)cc2=O)cc1,CC50 at 120 h,[4],23.5 µM
same,EC50,[5],> 23.5 µM
same,EC50,[6],> 23.5 µM
O=C(CN1CCN(S(=O)(=O)c2ccc([N+](=O)[O-])cc2)CC1)N[C@@H](Cc1ccccc1)c1nc2ccccc2c(=O)n1-c1ccc(S(=O)(=O)N2CCS(=O)(=O)CC2)cc1,selectivity ratio,[2],> 198
same,selectivity ratio,[3],> 11.5
same,CC50 at 120 h,[4],> 145 µM
same,EC50,[5],12.6 µM
same,EC50,[6],0.73 µM
COc1ccc(N(C)C(=O)[C@H](Cc2ccccc2)NC(=O)Cn2ccc(NC(=O)c3ccc(Cl)cc3)cc2=O)cc1,CC50 at 120 h,[4],25.5 µM
same,EC50,[5],> 25.5 µM
same,EC50,[6],> 25.5 µM
COc1ccc(N(C)C(=O)[C@H](Cc2cc(F)cc(F)c2)NC(=O)CN(CC2CCCCC2)C(=O)Cc2c[nH]c3ccc(Br)cc23)cc1,selectivity ratio,[2],< 1
same,selectivity ratio,[3],< 1
same,CC50 at 120 h,[4],17.6 µM
same,EC50,[5],> 17.6 µM
same,EC50,[6],> 17.6 µM
COc1ccc(-n2c(SCCCN3CCOCC3)nnc2[C@H](Cc2ccccc2)NC(=O)Cc2c(C)[nH]c3ccccc23)cc1,Ratio EC50,[1],0.16
same,selectivity ratio,[2],13
same,selectivity ratio,[3],83
same,EC50,[5],0.59 µM
same,EC50,[6],3.73 µM
COc1ccc(N(C)C(=O)[C@H](Cc2ccccc2)NC(=O)Cn2ccc(NC(=O)c3ccc([N+](=O)[O-])cc3)cc2=O)cc1,CC50 at 120 h,[4],31.9 µM
same,EC50,[5],> 31.9 µM
same,EC50,[6],> 31.9 µM
